Measurements reported in ChEMBL document CHEMBL3286178, “Cell membrane mediated (-)-epicatechin effects on upstream endothelial cell signaling: evidence for a surface receptor” (Bioorg Med Chem Lett, 2014).
Active and inactive are the calls of the source.

Key:
[1] = species on record: Homo sapiens; experiment: Induction of PI3K in calcium free HCAEC assessed as PDK1 phosphorylation at 100 nM after 10 mins incubation by Western blot analysis
Outline: (§1)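 Ca2+-free human coronary artery endothelial cells treated 10 min with 100 nM free or dextran-conjugated compound (conjugate dose expressed as equivalent bound compound); phospho-PI3K, phospho-PDK1, phospho-AKT, phospho-eNOS (Ser1177, Ser615) and PIP3 assessed, with or without PI3K inhibitor wortmannin; Western blots representative of three independent experiments.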

[2] = species on record: Homo sapiens; experiment: Induction of PI3K phosphorylation in calcium free HCAEC at 100 nM after 10 mins incubation by Western blot analysis; outline: as §1
[3] = species on record: Homo sapiens; experiment: Induction of PI3K phosphorylation in calcium free HCAEC at 100 nM after 10 mins incubation by Western blot analysis in presence of wortmannin; outline: as §1
[4] = biological target: T1, Nitric oxide synthase 3 (Homo sapiens) (UniProt P29474); experiment: Induction of eNOS activation in calcium free HCAEC assessed as phosphorylation at serine 1177 at 100 nM after 10 mins incubation in presence of wortmannin; outline: as §1
T1 sequence (whole entry): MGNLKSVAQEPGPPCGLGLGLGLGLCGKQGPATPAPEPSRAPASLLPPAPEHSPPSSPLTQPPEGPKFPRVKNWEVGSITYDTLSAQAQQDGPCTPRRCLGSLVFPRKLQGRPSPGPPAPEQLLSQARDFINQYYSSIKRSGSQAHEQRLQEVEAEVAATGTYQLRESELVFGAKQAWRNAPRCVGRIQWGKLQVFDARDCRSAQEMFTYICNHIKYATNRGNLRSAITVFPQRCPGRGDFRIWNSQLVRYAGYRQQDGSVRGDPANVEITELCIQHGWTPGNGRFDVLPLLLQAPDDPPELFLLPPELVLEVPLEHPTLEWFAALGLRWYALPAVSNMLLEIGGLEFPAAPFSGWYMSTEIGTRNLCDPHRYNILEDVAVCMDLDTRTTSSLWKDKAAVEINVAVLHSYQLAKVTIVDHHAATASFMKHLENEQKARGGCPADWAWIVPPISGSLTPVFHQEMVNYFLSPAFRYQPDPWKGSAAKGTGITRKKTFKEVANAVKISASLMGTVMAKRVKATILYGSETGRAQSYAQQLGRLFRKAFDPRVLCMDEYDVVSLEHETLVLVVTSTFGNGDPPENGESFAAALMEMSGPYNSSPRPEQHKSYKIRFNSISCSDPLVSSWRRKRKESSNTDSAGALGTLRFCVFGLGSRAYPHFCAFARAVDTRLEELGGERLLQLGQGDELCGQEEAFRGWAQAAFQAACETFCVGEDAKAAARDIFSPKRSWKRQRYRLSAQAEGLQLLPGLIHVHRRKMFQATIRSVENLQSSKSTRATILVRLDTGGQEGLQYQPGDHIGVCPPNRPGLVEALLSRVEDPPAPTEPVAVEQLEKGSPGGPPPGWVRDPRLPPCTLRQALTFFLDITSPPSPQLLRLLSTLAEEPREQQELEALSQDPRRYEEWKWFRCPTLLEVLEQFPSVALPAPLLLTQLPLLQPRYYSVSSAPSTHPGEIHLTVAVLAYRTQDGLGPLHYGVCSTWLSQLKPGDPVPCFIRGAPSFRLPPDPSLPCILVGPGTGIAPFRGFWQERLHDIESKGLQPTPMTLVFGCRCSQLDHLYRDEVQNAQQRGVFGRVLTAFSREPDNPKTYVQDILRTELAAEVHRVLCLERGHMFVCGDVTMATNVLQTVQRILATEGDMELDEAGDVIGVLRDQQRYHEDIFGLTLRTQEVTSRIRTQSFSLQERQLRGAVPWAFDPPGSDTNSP

[5] = biological target: T1, Nitric oxide synthase 3 (Homo sapiens); experiment: Induction of eNOS activation in calcium free HCAEC assessed as phosphorylation at serine 1177 at 100 nM after 10 mins incubation; outline: as §1
[6] = species on record: Homo sapiens; experiment: Induction of PI3K in calcium free HCAEC assessed as PDK1 phosphorylation at 100 nM after 10 mins incubation by Western blot analysis in presence of wortmannin; outline: as §1
[7] = species on record: Homo sapiens; experiment: Induction of PI3K in calcium free HCAEC assessed as Akt phosphorylation at 100 nM after 10 mins incubation by Western blot analysis; outline: as §1
[8] = species on record: Homo sapiens; experiment: Effect on eNOS phosphorylation at Thr 495 in calcium free HCAEC at 100 nM after 10 mins incubation; assay type: functional
[9] = species on record: Homo sapiens; experiment: Induction of PIP3 level in calcium free HCAEC at 100 nM after 10 mins incubation by Western blot analysis; assay type: functional; outline: as §1
[10] = species on record: Homo sapiens; experiment: Induction of PI3K in calcium free HCAEC assessed as Akt phosphorylation at 100 nM after 10 mins incubation by Western blot analysis in presence of wortmannin; outline: as §1
[11] = biological target: T1, Nitric oxide synthase 3 (Homo sapiens); experiment: Induction of eNOS activation in calcium free HCAEC assessed as phosphorylation at serine 615 at 100 nM after 10 mins incubation in presence of wortmannin; outline: as §1
[12] = system: brain; experiment: Binding affinity to rat brain cell membrane at 10 uM
[13] = biological target: T1, Nitric oxide synthase 3 (Homo sapiens); experiment: Induction of eNOS activation in calcium free HCAEC assessed as phosphorylation at serine 615 at 100 nM after 10 mins incubation; outline: as §1
[14] = species on record: Homo sapiens; experiment: Induction of PIP3 level in calcium free HCAEC at 100 nM after 10 mins incubation by Western blot analysis in presence of wortmannin; assay type: functional; outline: as §1
[15] = Binding affinity to rat brain cell membrane; assay type: cell membranes

Oc1cc(O)c2c(c1)O[C@H](c1ccc(O)c(O)c1)[C@H](O)C2
inactive: Activity [3] | Activity [4] | Activity [6] | Activity [8] | Activity [10] | Activity [11] | Activity [12] | Activity [14]
active: Activity [1] | Activity [2] | Activity [5] | Activity [7] | Activity [9] | Activity [13]

Oc1ccc(/C=C/c2cc(O)cc(O)c2)cc1 [RESVERATROL]
102 nM: Ki [15]

O=C(O[C@@H]1Cc2c(O)cc(O)cc2O[C@@H]1c1cc(O)c(O)c(O)c1)c1cc(O)c(O)c(O)c1 [EPIGALOCATECHIN GALLATE]
25 nM: Ki [15]

O=C(O[C@@H]1Cc2c(O)cc(O)cc2O[C@@H]1c1ccc(O)c(O)c1)c1cc(O)c(O)c(O)c1 [EPICATECHIN GALLATE]
25 nM: Ki [15]
